Usually inhibition stands for the percentage by which the read-out fell short of the control. Low readings indicate a weak effect, high ones a strong effect. For orientation: IC50 means the concentration that inhibits the measured activity by half.

Results on six compounds are retold here after ChEMBL document CHEMBL1128383, “Potent, orally active, competitive N-methyl-D-aspartate (NMDA) receptor antagonists are substrates for a neutral amino acid uptake system in Chinese hamster ovary cells” (J Med Chem, 1995).

SMILES strings stand for the structures.

Test [1] addresses T1, Glutamate NMDA receptor (Rattus norvegicus) (UniProt P35439+Q00959+Q00960+Q00961+Q62645+Q8VHN2+Q9R1M7). Briefly: (§1) Inhibition of NMDA receptor binding affinity in rat brain synaptosomal membrane using [3H]glycine as radioligand. Format: cell membranes. The note with it: concentration not given here. In a few lines:
(§2)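 Displacement of radioligand ([3H]glutamate, [3H]glycine or [3H]CGP 39653) from rat cortex synaptosomal membranes. IC50 values are means of at least two experiments, each run in triplicate.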

For test [2], the target named is T1, Glutamate NMDA receptor (Rattus norvegicus). Kind of test: (§3) Inhibition of NMDA receptor binding affinity in rat brain synaptosomal membrane using [3H]glutamate as radioligand. Format: cell membranes. The conditions noted are these: concentration not given here. Summed up:
as §2

Test [3] has the same target. Briefly: (§4) Inhibition of receptor binding affinity in rat brain synaptosomal membrane was determined by [3H]-CGP- 39653 as radioligand. The conditions noted are these: concentration not given here. The format is cell membranes. Summed up:
as §2

Test [4] concerns Mus musculus. Kind of test: Maximal electroshock (MES) results in mice by iv administration of 0.3 mg/kg expressed as number of animals protected by total 5 animals tested after 1 hr was reported. The format is functional. Summed up:
(§5)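 Adult male CF-1 mice (18–24 g) dosed iv, mg/kg. At 15 min, 1 h and 2 h after dosing, a 60 Hz sinusoidal current (50 mA base to peak, 0.2 s) is applied through corneal electrodes smeared with electrolyte jelly. Protection means no tonic hindlimb extension. Ataxia is scored by inverted screen. Data are expressed as animals affected per animals tested, 5 per group.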
Background: The maximal electroshock test induces tonic seizures with an electrical stimulus.

The target in test [5] is Glutamate NMDA receptor. The description is as §4. The format is cell membranes. In a few lines: as §2
Test [6] concerns Mus musculus. Briefly: Maximal electroshock (MES) results in mice by iv administration of 1 mg/kg expressed as number of animals protected by total 5 animals tested after 15 min was reported. The format is functional. In a few lines:
as §5

Test [7] concerns Mus musculus. Briefly: Maximal electroshock (MES) results in mice by iv administration of 0.3 mg/kg expressed as number of animals ataxia by total 5 animals tested after 15 min was reported. Format: functional. In a few lines: as §5
Test [8] concerns Mus musculus. Kind of test: Maximal electroshock (MES) results in mice by iv administration of 1 mg/kg expressed as number of animals ataxia by total 5 animals tested after 15 min was reported. The format is functional. Summed up: as §5
Test [9] deals with Glutamate NMDA receptor. Described as §3. Format: cell membranes. Summed up: as §2
The subject of test [10] is Mus musculus. Briefly: Maximal electroshock (MES) results in mice by iv administration of 1 mg/kg expressed as number of animals protected by total 5 animals tested after 1 hr was reported. Format: functional. In a few lines: as §5
Test [11] concerns Mus musculus. Kind of test: Maximal electroshock (MES) results in mice by iv administration of 0.3 mg/kg expressed as number of animals protected by total 5 animals tested after 15 min was reported. Format: functional. In a few lines: as §5
Test [12] has as its system Mus musculus. Kind of test: Maximal electroshock (MES) results in mice by iv administration of 1 mg/kg expressed as number of animals protected by total 5 animals tested after 2 hr was reported. The format is functional. In a few lines: as §5
Test [13] deals with Mus musculus. Briefly: Maximal electroshock (MES) results in mice by iv administration of 1 mg/kg expressed as number of animals ataxia by total 5 animals tested after 1 hr was reported. The format is functional. Summed up:
as §5

The subject of test [14] is Mus musculus. Briefly: Maximal electroshock (MES) results in mice by iv administration of 0.3 mg/kg expressed as number of animals ataxia by number of animals tested after 1 hr was reported. The format is functional. In a few lines: as §5
Test [15] concerns Mus musculus. Briefly: Maximal electroshock (MES) results in mice by iv administration of 0.3 mg/kg expressed as number of animals protected by total 5 animals tested after 2 hr was reported. The format is functional. In a few lines: as §5
In test [16] the test system is Mus musculus. Briefly: Maximal electroshock (MES) results in mice by iv administration of 0.3 mg/kg expressed as number of animals ataxia by total 5 animals tested after 2 hr was reported. Format: functional. In a few lines: as §5
The test system of test [17] is Mus musculus. Briefly: Maximal electroshock (MES) results in mice by iv administration of 1 mg/kg expressed as number of animals ataxia by total 5 animals tested after 2 hr was reported. The format is functional. Summed up:
as §5

Test [18] has as its target T1, Glutamate NMDA receptor (Rattus norvegicus). Kind of test: Inhibition of NMDA receptor binding affinity in rat brain synaptosomal membrane by using [3H]glycine as radioligand. The format is cell membranes. The note with it: concentration not given here. In a few lines: as §2
Test [19] has the same target. Kind of test: Inhibition of NMDA receptor binding in rat brain synaptosomal membrane using [3H]glutamate as radioligand. The note with it: concentration not given here. The format is cell membranes. Summed up: as §2
The subject of test [20] is Mus musculus. Briefly: Maximal electroshock (MES) results in mice by iv administration of 10 mg/kg expressed as number of animals protected by total 5 animals tested after 2 hr was reported. The format is functional. In a few lines:
as §5

The subject of test [21] is Mus musculus. Briefly: Maximal electroshock (MES) results in mice by iv administration of 10 mg/kg expressed as number of animals protected by total 5 animals tested after 1 hr was reported. Format: functional. In a few lines:
as §5

Test [22] has as its target Glutamate NMDA receptor. The description is as §1. The format is cell membranes. In a few lines: as §2
For test [23], the system named is Mus musculus. Kind of test: Maximal electroshock (MES) results in mice by iv administration of 10 mg/kg expressed as number of animals protected by total 5 animals tested after 15 min was reported. Format: functional. In a few lines: as §5
The test system of test [24] is Mus musculus. Kind of test: Maximal electroshock (MES) results in mice by iv administration of 10 mg/kg expressed as number of animals ataxia by total 5 animals tested after 1 hr was reported. Format: functional. Summed up: as §5
The test system of test [25] is Mus musculus. Briefly: Maximal electroshock (MES) results in mice by iv administration of 10 mg/kg expressed as number of animals ataxia by total 5 animals tested after 2 hr was reported. Format: functional. In a few lines: as §5
Test [26] deals with Mus musculus. Kind of test: Maximal electroshock (MES) results in mice by iv administration of 10 mg/kg expressed as number of animals ataxia by total 5 animals tested after 15 min was reported. The format is functional. In a few lines:
as §5

Test [27] concerns Mus musculus. Kind of test: Maximal electroshock (MES) results in mice by iv administration of 3 mg/kg expressed as number of animals with ataxia by total 5 animals tested after 15 min was reported. Format: functional. In a few lines: as §5
The subject of test [28] is Mus musculus. Kind of test: Maximal electroshock (MES) results in mice by iv administration of 10 mg/kg expressed as number of animals with ataxia total 5 animals tested after 2 hr was reported. The format is functional. In a few lines: as §5
Test [29] deals with Mus musculus. Kind of test: Maximal electroshock (MES) results in mice by iv administration of 10 mg/kg expressed as number of animals with ataxia total 5 animals tested after 15 min was reported. The format is functional. Summed up:
as §5

For test [30], the system named is Mus musculus. Kind of test: Maximal electroshock (MES) results in mice by iv administration of 10 mg/kg expressed as number of animals with ataxia total 5 animals tested after 1 hr was reported. The format is functional. Summed up: as §5
For test [31], the system named is Mus musculus. Kind of test: Maximal electroshock (MES) results in mice by iv administration of 3 mg/kg expressed as number of animals with ataxia by total 5 animals tested after 1 hr was reported. The format is functional. Summed up: as §5
Test [32] concerns Mus musculus. Kind of test: Maximal electroshock (MES) results in mice by iv administration of 3 mg/kg expressed as number of animals with ataxia total 5 animals tested after 2 hr was reported. Format: functional. Summed up:
as §5

Test [33] concerns the target Glutamate NMDA receptor. Kind of test: Inhibition of receptor binding affinity in […] measured using LDH release. Summed up:
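Neuronal cell-culture excitotoxicity assay. Cell death is induced by a 5 min application of 100 μM NMDA and read out as lactate dehydrogenase release. The value is the compound concentration needed to prevent cell death.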
A general note: Release of lactate dehydrogenase indicates damage to the cell membrane.

Test [34] concerns Mus musculus. Kind of test: Maximal electroshock (MES) results in mice by iv administration of 3 mg/kg expressed as number of animals protected by total 5 animals tested after 2 hr was reported. Format: functional. In a few lines: as §5
For test [35], the system named is Mus musculus. Briefly: Maximal electroshock (MES) results in mice by iv administration of 3 mg/kg expressed as number of animals protected by total 5 animals tested after 15 min was reported. Format: functional. In a few lines:
as §5

Test [36] relates to Mus musculus. Briefly: Maximal electroshock (MES) results in mice by iv administration of 3 mg/kg expressed as number of animals protected by total 5 animals tested after 1 hr was reported. Format: functional. In a few lines: as §5

For `N[C@@H](Cc1cccc(-c2ccccc2)c1)C(=O)O`, the inhibition in [1] is 52%; in test [2], 58%; in test [3], 52%.

As to `N[C@@H](Cc1cc(CP(=O)(O)O)cc(-c2ccc3ccccc3c2)c1)C(=O)O`, the Protected in [4] is 0; in [6], 1; in test [10] it was 5; in [11], 1; in test [12], 5; in test [15], 2. Further, the concentration for half-maximal inhibition (IC50) was found to be 0.012 µM in test [5] and 0.014 µM in [9]. Moreover, the Ataxia in test [7] is recorded as 0; in [8], 0; in test [13], 1; in [14] it was 0; in test [16] it was 0; in test [17], 0.

On to `N[C@H](Cc1cccc(-c2ccccc2)c1)C(=O)O`, for which the inhibition was 81% in [1], 90% in test [2] and 100% in test [3].

`O=P(O)(O)Cc1cc(CP(=O)(O)O)cc(-c2ccccc2)c1`: the results for the inhibition in [18], in test [3] and in test [19] were 100%, 86% and 80%, respectively.

Turning to `N[C@H](Cc1cc(CP(=O)(O)O)cc(-c2ccccc2)c1)C(=O)O`, the Protected in [20], in [21] and in [23] was 0 throughout. In addition, the IC50 was 5.21 µM in [5], > 200 µM in test [22] and 13.5 µM in [9]. Besides, the Ataxia in test [24], in test [25] and in [26] was 0 throughout.

In the case of `N[C@@H](Cc1cc(CP(=O)(O)O)cc(-c2ccccc2)c1)C(=O)O`, the Protected in test [20] is recorded as 3; in test [21] it was 4; in test [23] it was 5; in [34] it was 1; in [35], 1; in [36], 0. The Ataxia in test [27] is given as 0; in test [28], 0; in test [29], 0; in test [30], 1; in test [31], 0; in [32], 0. In addition, the 50% inhibitory concentration (IC50) in [5] was 0.088 µM; in test [22], 224 µM; in [33], 1 µM; in test [9], 0.13 µM.
